According to ChEMBL document CHEMBL2057085, “Diazaspirocyclic compounds as selective ligands for the α4β2 nicotinic acetylcholine receptor” (Bioorg Med Chem Lett, 2012):

Assays:
[1] = target: T1, Neuronal acetylcholine receptor; alpha3/beta4 (Homo sapiens, UniProt P30926+P32297); experiment: Agonist activity at human ganglionic nAChR alpha3beta4 expressed in human SHSY-5Y cells assessed as calcium flux by fluorescence analysis relative to nicotine; conditions: SH-SY5Y
[2] = target: Neuronal acetylcholine receptor; alpha4/beta2 (Rattus norvegicus, UniProt P09483+P12390); experiment: Displacement of [3H]-nicotine from rat nAChR alpha4beta2 in rat cortex
[3] = target: Acetylcholine receptor; alpha1/beta1/delta/gamma (Homo sapiens, UniProt P02708+P07510+P11230+Q07001); experiment: Binding affinity to human muscle nAChR alpha1beta1gammadelta expressed in human TE-671 cells; type: cell-based
Chain of Acetylcholine receptor; alpha1/beta1/delta/gamma (P02708 whole entry): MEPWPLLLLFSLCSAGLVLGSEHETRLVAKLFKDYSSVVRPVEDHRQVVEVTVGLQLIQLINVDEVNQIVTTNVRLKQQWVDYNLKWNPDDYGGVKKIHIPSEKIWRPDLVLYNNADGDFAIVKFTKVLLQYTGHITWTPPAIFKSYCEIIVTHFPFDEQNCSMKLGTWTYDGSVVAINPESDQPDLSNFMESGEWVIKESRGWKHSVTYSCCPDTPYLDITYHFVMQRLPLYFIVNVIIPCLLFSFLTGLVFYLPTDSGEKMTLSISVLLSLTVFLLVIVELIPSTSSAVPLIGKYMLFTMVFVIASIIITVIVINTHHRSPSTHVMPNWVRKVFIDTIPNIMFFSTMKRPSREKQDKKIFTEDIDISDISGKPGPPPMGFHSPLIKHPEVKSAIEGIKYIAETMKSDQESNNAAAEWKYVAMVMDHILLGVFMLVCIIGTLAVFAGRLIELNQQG
Chain of Acetylcholine receptor; alpha1/beta1/delta/gamma (P07510 whole entry): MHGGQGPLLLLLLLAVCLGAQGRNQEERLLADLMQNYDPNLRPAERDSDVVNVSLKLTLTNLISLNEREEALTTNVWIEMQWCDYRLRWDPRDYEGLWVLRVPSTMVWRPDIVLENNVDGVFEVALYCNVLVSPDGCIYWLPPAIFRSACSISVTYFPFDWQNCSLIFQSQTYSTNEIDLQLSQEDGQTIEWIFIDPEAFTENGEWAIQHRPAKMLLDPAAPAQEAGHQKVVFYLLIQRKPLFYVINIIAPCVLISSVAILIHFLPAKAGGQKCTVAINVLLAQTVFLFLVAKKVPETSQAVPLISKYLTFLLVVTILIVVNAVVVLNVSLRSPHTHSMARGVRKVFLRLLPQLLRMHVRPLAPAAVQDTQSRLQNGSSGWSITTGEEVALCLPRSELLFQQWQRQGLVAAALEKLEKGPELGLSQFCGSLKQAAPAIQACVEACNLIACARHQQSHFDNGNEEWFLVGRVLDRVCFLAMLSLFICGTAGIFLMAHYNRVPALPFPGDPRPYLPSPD
Chain of Acetylcholine receptor; alpha1/beta1/delta/gamma (P11230 whole entry): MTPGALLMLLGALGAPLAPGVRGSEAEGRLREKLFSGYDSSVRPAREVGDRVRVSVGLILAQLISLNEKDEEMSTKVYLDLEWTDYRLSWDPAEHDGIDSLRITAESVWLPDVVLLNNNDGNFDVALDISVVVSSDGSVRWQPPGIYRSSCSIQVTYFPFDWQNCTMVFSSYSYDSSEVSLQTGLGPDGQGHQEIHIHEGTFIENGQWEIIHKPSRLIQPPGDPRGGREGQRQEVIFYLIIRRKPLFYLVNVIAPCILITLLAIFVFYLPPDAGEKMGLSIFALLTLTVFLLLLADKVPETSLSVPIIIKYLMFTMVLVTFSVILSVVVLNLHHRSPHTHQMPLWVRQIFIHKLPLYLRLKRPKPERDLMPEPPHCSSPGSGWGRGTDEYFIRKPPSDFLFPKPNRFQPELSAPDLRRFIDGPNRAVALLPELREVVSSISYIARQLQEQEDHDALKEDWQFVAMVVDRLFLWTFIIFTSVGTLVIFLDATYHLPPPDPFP
Chain of Acetylcholine receptor; alpha1/beta1/delta/gamma (Q07001 whole entry): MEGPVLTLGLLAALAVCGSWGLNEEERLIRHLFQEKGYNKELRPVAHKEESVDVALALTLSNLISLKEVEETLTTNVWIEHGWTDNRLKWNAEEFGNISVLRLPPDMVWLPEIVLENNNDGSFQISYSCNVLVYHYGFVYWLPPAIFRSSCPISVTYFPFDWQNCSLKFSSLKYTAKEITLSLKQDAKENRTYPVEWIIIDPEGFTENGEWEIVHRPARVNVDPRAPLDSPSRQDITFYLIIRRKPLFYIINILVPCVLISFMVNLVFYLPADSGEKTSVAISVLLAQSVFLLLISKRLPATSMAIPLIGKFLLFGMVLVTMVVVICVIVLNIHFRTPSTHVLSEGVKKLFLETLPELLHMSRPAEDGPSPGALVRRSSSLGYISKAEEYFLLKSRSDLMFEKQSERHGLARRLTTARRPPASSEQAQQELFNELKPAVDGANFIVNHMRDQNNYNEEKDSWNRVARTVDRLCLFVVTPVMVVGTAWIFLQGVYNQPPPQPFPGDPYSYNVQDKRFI
Procedure, shortened: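 Binding carried out in TE-671 cells as the muscle-type receptor source. Affinity reported as Ki, given as the mean.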

[4] = target: T1, Neuronal acetylcholine receptor; alpha3/beta4; experiment: Binding affinity to human ganglionic nAChR alpha3beta4 expressed in human SHSY-5Y cells; type: cell-based, SH-SY5Y
Procedure, shortened: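 Binding measured on the α3β4 subtype endogenous to human SHSY-5Y clonal cells. Affinity reported as Ki, given as the mean.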

[5] = target: Neuronal acetylcholine receptor subunit alpha-7 (Homo sapiens, UniProt P36544); experiment: Binding affinity to human nAChR alpha7 expressed in HEK cells coexpressing RIC3; type: cell-based, HEK293
Chain of Neuronal acetylcholine receptor subunit alpha-7 (P36544 whole entry): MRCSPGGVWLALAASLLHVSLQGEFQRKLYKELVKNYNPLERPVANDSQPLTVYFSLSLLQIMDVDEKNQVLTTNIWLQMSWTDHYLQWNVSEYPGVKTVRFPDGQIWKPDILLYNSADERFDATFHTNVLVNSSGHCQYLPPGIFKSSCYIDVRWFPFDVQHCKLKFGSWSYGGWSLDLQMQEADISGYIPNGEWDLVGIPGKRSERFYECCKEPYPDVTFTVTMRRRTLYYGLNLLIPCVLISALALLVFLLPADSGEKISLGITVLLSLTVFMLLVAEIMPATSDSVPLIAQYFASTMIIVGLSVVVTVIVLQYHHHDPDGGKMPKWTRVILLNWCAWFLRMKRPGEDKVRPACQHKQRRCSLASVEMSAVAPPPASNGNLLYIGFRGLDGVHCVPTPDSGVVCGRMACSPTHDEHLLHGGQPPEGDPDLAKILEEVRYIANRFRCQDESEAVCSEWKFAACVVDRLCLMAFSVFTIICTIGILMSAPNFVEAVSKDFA
Procedure, shortened: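 Binding measured at human α7 nAChR in HEK cells coexpressing RIC3. Affinity reported as Ki, given as the mean.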

[6] = target: T2, Neuronal acetylcholine receptor; alpha4/beta2 (Homo sapiens, UniProt P17787+P43681); experiment: Antagonist activity at human nAChR alpha4beta2 expressed in human SH-EP1 cells assessed as calcium flux by fluorescence analysis relative to nicotine; type: functional, cell-based
T2 sequence (P17787 whole entry): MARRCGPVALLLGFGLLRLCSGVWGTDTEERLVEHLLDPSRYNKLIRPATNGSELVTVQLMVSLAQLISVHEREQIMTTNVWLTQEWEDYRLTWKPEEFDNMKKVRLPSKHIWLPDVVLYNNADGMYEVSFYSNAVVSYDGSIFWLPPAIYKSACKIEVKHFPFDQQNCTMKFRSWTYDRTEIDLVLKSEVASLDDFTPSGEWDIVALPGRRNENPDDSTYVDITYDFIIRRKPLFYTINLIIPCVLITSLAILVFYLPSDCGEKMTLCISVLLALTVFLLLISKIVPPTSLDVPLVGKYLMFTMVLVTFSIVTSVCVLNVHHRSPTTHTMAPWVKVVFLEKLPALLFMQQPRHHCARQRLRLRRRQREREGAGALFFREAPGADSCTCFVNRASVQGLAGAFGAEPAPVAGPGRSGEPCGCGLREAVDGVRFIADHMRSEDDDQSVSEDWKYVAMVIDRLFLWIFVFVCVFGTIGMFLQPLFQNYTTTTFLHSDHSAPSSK
T2 sequence (P43681 whole entry): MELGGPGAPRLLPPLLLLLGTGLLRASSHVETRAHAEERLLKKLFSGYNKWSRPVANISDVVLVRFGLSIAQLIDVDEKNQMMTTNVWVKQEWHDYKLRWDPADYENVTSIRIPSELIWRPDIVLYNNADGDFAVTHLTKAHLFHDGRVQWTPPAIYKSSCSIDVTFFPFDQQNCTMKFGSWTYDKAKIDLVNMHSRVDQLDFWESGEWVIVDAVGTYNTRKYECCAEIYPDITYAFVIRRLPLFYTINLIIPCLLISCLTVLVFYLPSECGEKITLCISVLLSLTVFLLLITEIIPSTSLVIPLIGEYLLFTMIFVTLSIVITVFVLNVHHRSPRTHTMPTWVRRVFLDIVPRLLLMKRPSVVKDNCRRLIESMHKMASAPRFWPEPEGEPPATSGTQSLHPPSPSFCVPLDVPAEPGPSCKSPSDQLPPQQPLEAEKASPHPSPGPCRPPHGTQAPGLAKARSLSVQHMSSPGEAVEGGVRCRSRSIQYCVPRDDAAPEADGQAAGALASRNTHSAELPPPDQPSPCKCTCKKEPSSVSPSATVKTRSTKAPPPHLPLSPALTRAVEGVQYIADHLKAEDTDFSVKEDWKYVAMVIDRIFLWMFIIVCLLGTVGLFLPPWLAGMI

[7] = target: T2, Neuronal acetylcholine receptor; alpha4/beta2; experiment: Displacement of [3H]-epibatidine from human nAChR alpha4beta2 expressed in human SH-EP1 cells; type: cell-based
Procedure, shortened: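 Radioligand binding using [3H]-epibatidine on human α4β2 nAChR expressed in SH-EP1 cells. Affinity reported as Ki, given as the mean.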

[8] = target: T1, Neuronal acetylcholine receptor; alpha3/beta4; experiment: Agonist activity at human ganglionic nAChR alpha3beta4 expressed in human SHSY-5Y cells assessed as calcium flux by fluorescence analysis

T1 sequence (P30926 whole entry): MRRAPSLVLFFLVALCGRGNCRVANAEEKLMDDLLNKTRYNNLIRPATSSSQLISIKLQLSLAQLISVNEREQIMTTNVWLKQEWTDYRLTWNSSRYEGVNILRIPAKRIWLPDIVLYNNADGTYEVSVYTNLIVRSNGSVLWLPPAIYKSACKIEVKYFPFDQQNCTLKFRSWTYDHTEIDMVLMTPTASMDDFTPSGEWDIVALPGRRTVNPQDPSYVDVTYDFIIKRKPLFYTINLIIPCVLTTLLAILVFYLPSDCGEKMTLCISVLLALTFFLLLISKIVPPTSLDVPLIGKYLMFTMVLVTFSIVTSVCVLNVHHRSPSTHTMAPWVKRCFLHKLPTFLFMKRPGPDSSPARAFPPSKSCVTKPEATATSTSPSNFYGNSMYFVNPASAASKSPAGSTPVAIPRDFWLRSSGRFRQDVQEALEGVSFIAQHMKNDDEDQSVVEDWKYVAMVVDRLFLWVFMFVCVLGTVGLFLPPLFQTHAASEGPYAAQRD
T1 sequence (P32297 whole entry): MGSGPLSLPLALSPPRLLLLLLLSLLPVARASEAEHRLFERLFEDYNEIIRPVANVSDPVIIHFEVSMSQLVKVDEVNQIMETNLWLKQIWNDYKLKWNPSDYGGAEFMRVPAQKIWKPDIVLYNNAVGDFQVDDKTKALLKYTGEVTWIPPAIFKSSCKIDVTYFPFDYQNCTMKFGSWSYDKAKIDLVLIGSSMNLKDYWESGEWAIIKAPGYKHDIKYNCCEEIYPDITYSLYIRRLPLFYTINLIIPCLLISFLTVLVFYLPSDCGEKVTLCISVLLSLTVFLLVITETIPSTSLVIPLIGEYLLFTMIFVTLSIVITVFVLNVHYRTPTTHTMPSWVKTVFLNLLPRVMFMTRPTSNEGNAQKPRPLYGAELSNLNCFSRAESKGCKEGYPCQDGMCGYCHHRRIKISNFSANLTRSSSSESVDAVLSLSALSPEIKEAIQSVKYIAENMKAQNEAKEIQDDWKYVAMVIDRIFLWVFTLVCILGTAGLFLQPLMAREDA

| Compound | Emax [1] | Ki [2] | Ki [3] | Ki [4] | Ki [5] | Emax [6] | Ki [7] | EC50 [8] |
| --- | --- | --- | --- | --- | --- | --- | --- | --- |
| c1cncc(N2CCC3(CC4CCN3C4)C2)c1 (stereo unspecified) | 3.1% | 0.04 µM | 9.9 µM | 2.4 µM | 7.9 µM | 92% | 0.029 µM | 31 µM |
| c1cncc(N2CCC3(CCCN3)C2)c1 (stereo unspecified) [TC-2216] | 9.6% | 0.075 µM | 5.7 µM | 1.2 µM | 6.9 µM | – | 0.029 µM | 55 µM |
| c1cncc(N2CCC3(CC4CCN3CC4)C2)c1 (stereo unspecified) | 4.2% | 0.0057 µM | 11 µM | 1.1 µM | 8 µM | 92% | 0.032 µM | 6.9 µM |
| c1cncc(N2CCC3(C2)C2CCN3CC2)c1 (stereo unspecified) | 29% | 0.034 µM | 0.58 µM | 0.56 µM | 7.6 µM | 92% | 0.01 µM | 2.6 µM |
